From ChEMBL document CHEMBL1127524, “Nitrobenzyl phosphorodiamidates as potential hypoxia-selective alkylating agents” (1994) come the findings set out here.

SMILES strings stand for the structures.

Assay [1] relates to HT-29. Kind of assay: Cytotoxicity of compound was evaluated against HT-29 cells under aerobic conditions. Format: functional, Homo sapiens. An outline of the steps:
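Human colon carcinoma HT-29 cells (α-MEM, 10% FBS), exponential growth, suspended at 1-2 × 10^5 cells/mL in glass vials; 4 h drug exposure gassed with 97% air/3% CO2; drug from DMSO, controls 1% DMSO; washed, plated, 14-day clonogenic colonies (>50 cells) counted; survival vs untreated; duplicates; IC90 from log-linear portion of survival curve.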

The subject of assay [2] is HT-29. In words: Cytotoxicity of compound was evaluated against HT-29 cells under hypoxic conditions. Type of assay: functional, Homo sapiens. An outline of the steps:
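HT-29 cells at 1-2 × 10^7 cells/mL deoxygenated 10 min at 37 °C in gas-tight syringe, injected into medium degassed 3 h with 97% N2/3% CO2; 4 h exposure under continuous N2/CO2 gassing, run alongside aerobic arm with same drug stock; 1% DMSO controls; 14-day colony formation (>50 cells); survival vs untreated; duplicates; IC90 from log-linear survival curve.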

Consider `CC(OP(=O)(N(CCCl)CCCl)N(CCCl)CCCl)c1ccc([N+](=O)[O-])cc1` (stereo not given), for which the LC90 with HT-29 [1] is >2000 µM; with HT-29 [2] it was 22 µM.

`O=[N+]([O-])c1ccc(COP(=O)(N(CCCl)CCCl)N(CCCl)CCCl)cc1`: the LC90 with HT-29 [1] amounted to 109 µM; in the assay on HT-29 [2], 55 µM.

On to `CN(C)CCCOC(=O)CC(OP(=O)(N(CCCl)CCCl)N(CCCl)CCCl)c1ccc([N+](=O)[O-])cc1` (stereo not given), for which the LC90 with HT-29 [1] is 95 µM; in the assay on HT-29 [2], 50 µM.

In the case of `CCOC(=O)CC(OP(=O)(N(CCCl)CCCl)N(CCCl)CCCl)c1ccc([N+](=O)[O-])cc1` (stereo not given), the values for the LC90 in the assay on HT-29 [1] and in the assay with HT-29 [2] were 106 µM and 13 µM, respectively.

With `CN(C)CCOC(=O)CC(OP(=O)(N(CCCl)CCCl)N(CCCl)CCCl)c1ccc([N+](=O)[O-])cc1` (stereo not given), the LC90 in the assay with HT-29 [1] was 55 µM; in the assay with HT-29 [2], 34 µM.
